TLR4-MyD88 BLA = inhibitors of TLR4-MyD88 association in cells, primary screen, cell-based, HeLa CL3-4, BLA complementation, FRET ratio. Toll-like receptor 4 (Homo sapiens) + Myeloid differentiation primary response protein …. HeLa CL3-4 TLR4/MyD88 BLA complementation. inhibition, % at 8.4 µM. 200,000 compounds, 0.18% hits. AID 861, 2007; in the data active means inhibition above about 25%;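 further: 0% = vehicle and 100% = reference inhibitor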
NOD2 RIPK2 PPI = NOD2-RIPK2 binding disruptors in cells, primary screen, fluorescence, CHO cells, BLA complementation | CCF4 ratio | inhibition, % at 4.98 µM | 360,000 compounds, 0.38% hits | AID 624267, 2012; in the data active means inhibition above about 21%;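 further: 0% = vehicle only and 100% = reference blocker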
Target sequence (O43353 whole entry, looked up): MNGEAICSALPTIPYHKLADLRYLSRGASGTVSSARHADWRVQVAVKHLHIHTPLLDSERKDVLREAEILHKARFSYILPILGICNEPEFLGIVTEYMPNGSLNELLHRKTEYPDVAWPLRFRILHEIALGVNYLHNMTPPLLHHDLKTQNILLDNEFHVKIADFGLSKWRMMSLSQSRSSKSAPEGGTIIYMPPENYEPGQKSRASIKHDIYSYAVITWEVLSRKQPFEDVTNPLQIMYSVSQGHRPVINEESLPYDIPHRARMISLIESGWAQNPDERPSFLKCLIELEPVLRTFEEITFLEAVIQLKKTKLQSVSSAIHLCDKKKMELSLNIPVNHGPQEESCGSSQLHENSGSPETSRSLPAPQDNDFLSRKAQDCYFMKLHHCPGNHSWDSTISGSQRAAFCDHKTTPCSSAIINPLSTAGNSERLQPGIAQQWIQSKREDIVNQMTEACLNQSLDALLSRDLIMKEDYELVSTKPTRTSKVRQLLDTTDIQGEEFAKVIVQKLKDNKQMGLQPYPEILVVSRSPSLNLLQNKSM
Lipid droplet = inhibitors of hepatocyte lipid droplet formation, primary screen, imaging, high-throughput imaging, BODIPY stain. inhibition, % at 6.5 µM. AID 1656, 2009. 240,000 compounds, 0.4% hits. AML12 mouse hepatocytes, oleate lipid droplets;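 active means lipid droplet intensity inhibited by at least 50%, with more than 500 cells counted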
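Material – mouse AML12 hepatocyte cell line, fixed after treatment · Compound dosing – one dose, 6.5 µM compound · Times – compound with oleate, overnight · Measured by – Image-based BODIPY and DAPI two-channel analysis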
SR-BI DiI-HDL act = activators of SR-BI mediated DiI-HDL uptake, primary screen, ldlA[mSR-BI] CHO cells, DiI fluorescence | 3 h; 100 = double the neutral-control signal | activation, % at 12.5 µM | 320,000 compounds, 0.096% hits;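 active means mean replicate activation of at least 60% and every replicate at or above 60%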;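 further: 0% = median plate neutral-control signal and 100% = twice that signal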
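Assay system: CHO ldlA[mSR-BI] cells, LDL receptor-null, SR-BI overexpressing; medium: Ham's F12 with 0.5% BSA, HEPES 25 mM, pH 7.4; also added: DiI-HDL 10 µg/mL; timing: 3 h uptake period with compound, 37 °C; signal: DiI fluorescence, bottom read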
TLR9-MyD88 inh = inhibitors of TLR9-MyD88 association in cells, primary screen, cell-based, CHO, BLA complementation, fluorescence. CCF4 FRET ratio. inhibition, % at 4.98 µM. 340,000 compounds, 0.21% hits. AID 504734, 2011;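 active means inhibition above the mean over all tested compounds plus 3 SD, cut at about 21% in these data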;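 further: 0% = DMSO only wells and 100% = clavulanate BLA inhibitor control wells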
SR-BI HDL uptake = inhibitors of SR-BI mediated HDL lipid uptake, primary screen, ldlA[mSR-BI] cells, fluorescence, single point; Scavenger receptor class B member 1 (Mus musculus), Q61009; ldlA[mSR-BI] CHO cells, DiI-HDL uptake fluorescence, 3 h; inhibition, % at 12.5 µM; 320,000 compounds, 0.96% hits; AID 488896, 2010;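 active means mean replicate inhibition of at least 70% and a set share of replicates each scoring 70 or more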;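 further: 0% = median of neutral control wells and 100% = median of positive control wells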
NOD2-RIPK2 conf = NOD2-RIPK2 binding disruptors, retest, confirmation, fluorescence, CHO cells, BLA complementation, triplicate | shares compounds with NOD2 RIPK2 PPI | CCF4 FRET | inhibition, % at 4.98 µM | 1,200 compounds, 70% hits | AID 624370, 2012;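 active means mean inhibition across replicates above a set limit taken from the earlier primary screen, cut at about 21% in these data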;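 further: 0% = DMSO-only wells and the high end = clavulanate BLA-blocked wells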
BLA counter = counter-screen for NOD2-RIPK2 interaction inhibitors: BLA reporter; shares compounds with NOD2 RIPK2 PPI; CHO BLA reporter, CCF4 FRET ratio, counterscreen; inhibition, % at 4.98 µM; 1,200 compounds, 57% hits;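 active means mean inhibition above the low-control mean inhibition plus three low-control SD, cut at about 11% in these data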;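 further: 0% = DMSO only wells and 100% = clavulanate high control wells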
Numbers without * were called inactive; . = no result shown. Rows were chosen to be rich in hits. Some 1.6% of all compounds tested hit in one or more screens of this group.

SMILES | TLR4-MyD88 BLA | NOD2 RIPK2 PPI | Lipid droplet | SR-BI DiI-HDL act | TLR9-MyD88 inh | SR-BI HDL uptake | NOD2-RIPK2 conf | BLA counter
O=C(NC1CCCCC1)C(c1ccncc1)n1c(=O)c(-c2ccccc2)nc2ccccc21 (stereo unspecified) | . | -4 | . | . | . | . | . | .
CCn1c(O)c(N=NC(=O)CNc2cccc(C)c2)c2ccccc21 | -23 | 13 | -4 | -12 | -8 | 12 | . | .
O=C(NC1CCN(c2ncccn2)CC1)c1ccccc1Cl | . | 7 | -7 | . | -5 | . | . | .
COc1cc(/C=C/[N+](=O)[O-])ccc1OC(=O)/C=C/c1ccc(F)cc1 | . | 38* | 5 | 13 | 1 | -13 | 56* | -2
COc1ccc(NC(=O)COc2ccc(N(C)S(=O)(=O)c3ccc(Cl)cc3)cc2)cc1OC | . | 5 | . | -53 | 1 | 53 | . | .
CCC(=O)Oc1ccc2c(c1)O/C(=C\c1ccco1)C2=O | . | 44* | 2 | 18 | . | -18 | 56* | 61*
COc1ccc(C(C[N+](=O)[O-])c2c(-c3ccccc3)cc3ccccn23)cc1OC (stereo unspecified) | -5 | 1 | 2 | -18 | -58 | 18 | . | .
C=CCn1c(-c2oc3nc(-c4ccccc4)cc(-c4ccccc4)c3c2N)n[nH]c1=S | 8 | 34* | -16 | 11 | 1 | -11 | 87* | 88*
COCCn1c(=O)[nH]c2cc(C(=O)Nc3nnc(C)s3)ccc21 | . | 94* | 12 | 0 | -8 | 0 | -1 | -18
COc1ccc(OC)c(NC(=O)C(CCSC)NS(=O)(=O)c2cccs2)c1 (stereo unspecified) | . | 0 | -15 | . | -2 | . | . | .
CC1=C(CO)C(=O)OC([C@@H](C)C2CC[C@H]3C4C[C@H]5O[C@]56[C@@H](O)C=CC(=O)[C@]6(C)C4CC[C@]23C)C1 (stereo partly specified) | . | 47* | 10 | 13 | 3 | -13 | 63* | 7
CC(=O)Nc1ccc(NC(=O)COc2ccc(S(=O)(=O)N3CCCC3)cc2)cc1 | . | -15 | 11 | 8 | 1 | -8 | . | .
CCOc1cc(/C=C2\COc3ccccc3C2=O)cc(Br)c1OCC(=O)N(C)C | . | 26* | -11 | -63 | 4 | 63 | 28* | -4
O=C(CC(=O)N/N=C\c1ccccc1)NCCc1ccccc1 | . | 22* | -1 | 17 | 14 | -17 | 2 | 1
O=C(NCc1ccccc1)C1Cc2c(-c3ccc(Cl)cc3)ccnc2O1 (stereo unspecified) | . | 21* | . | . | . | . | 18 | 1
O=C(c1ccccc1)c1sc(Nc2ccc3c(c2)OCO3)nc1-c1ccccc1 | . | 21* | . | . | . | . | 20 | 26*
CCN(CC)S(=O)(=O)c1ccc(N2CCOCC2)c(NS(=O)(=O)c2cc(C(C)(C)C)ccc2C)c1 | 2 | -3 | -22 | -3 | 4 | 3 | . | .
O=C(COC(=O)c1cc([N+](=O)[O-])ccc1N1CCCC1)Nc1ccccc1OC(F)F | . | -3 | . | -67 | 3 | 67 | . | .
Cc1cc(C)nc(Sc2ncnc(N)c2[N+](=O)[O-])n1 | 13 | -2 | 12 | 9 | -4 | -9 | . | .
CCOc1ccc(C(=O)Nc2ccccc2N2CCOCC2)cc1 | -5 | 7 | . | -54 | -6 | 54 | . | .
O=C(NCCCO)/C(=C/c1ccc(-c2cccc([N+](=O)[O-])c2)o1)NC(=O)c1ccccc1 | -5 | 7 | 22 | 19 | 6 | -19 | . | .
O=C(O)c1cc(Cl)ccc1-c1ccc(/C=C/c2cc(C(F)(F)F)[nH]c(=O)n2)o1 | 16 | 23* | 3 | -3 | 19 | 3 | 33* | 42*
O=C1C=C(c2c(O)ccc3ccccc23)c2ccccc2C1=O | . | 21* | . | -56 | -5 | 56 | 15 | -11
CCC(=O)c1ccc(OCC(=O)N2CCN(c3ccccn3)CC2)cc1 | . | 28* | 10 | 12 | 7 | -12 | -1 | 4
CN1C(=O)N(CC(=O)N2CCN(c3ccccc3F)CC2)C(=O)C12CCCCC2 | . | 4 | . | 3 | 1 | -3 | . | .
SMILES | TLR4-MyD88 BLA | NOD2 RIPK2 PPI | Lipid droplet | SR-BI DiI-HDL act | TLR9-MyD88 inh | SR-BI HDL uptake | NOD2-RIPK2 conf | BLA counter
O=C(CSc1nc(-c2ccccc2)ns1)NCC1CCCO1 (stereo unspecified) | . | -10 | -2 | 14 | 3 | -14 | . | .
COc1ccc(Nc2nc(-c3ccc4c(c3)NC(=O)CO4)cs2)cc1 | -10 | -6 | 3 | -44 | -16 | 44 | . | .
O=c1c(O)c(-c2ccc(O)c(O)c2)oc2cc(O)ccc12 | . | 25* | . | -31 | 20 | 31 | 29* | 28*
COc1ccc2c(c1OC)c(=O)n1c3ccc(OC(C)C(=O)NCCCN4CCOCC4)cc3c3ccnc2c31 (stereo unspecified) | . | 21* | -4 | -21 | 2 | 21 | -26 | -3
O=C(Cc1cccs1)N(CC1CCCO1)C1(C(=O)NC2CCCC2)CCCCC1 (stereo unspecified) | 1 | 2 | -63 | 23 | -1 | -23 | . | .
COc1ccc(C(=O)NC(=S)Nc2cccc(S(=O)(=O)N3CCOCC3)c2)cc1 | 9 | 5 | 15 | -40 | 2 | 40 | . | .
N#CC(=C1C=C(Br)C(=NO)C=C1Cl)c1cccc2ccccc12 | . | 41* | . | . | -1 | . | 58* | 30*
Cn1c(/C=C/c2ccccc2)nc2ccccc21 | -4 | 1 | -6 | 3 | -6 | -3 | . | .
CC(=O)OC1CCC2(C)C(CCC3C4CC=C(C(C)=O)C4(C)OC(=O)CC32)C1 (stereo unspecified) | . | 39* | . | . | -2 | . | 39* | -3
COc1ccc(OCCn2cc(C=O)c3ccccc32)cc1 | . | -8 | -8 | 0 | -5 | 0 | . | .
Cc1ccccc1N1C(=O)CC(Sc2nnc(-c3ccccc3)o2)C1=O (stereo unspecified) | -7 | 43* | . | -34 | -5 | 34 | 34* | 6
O=C(/C=C/N1CCOCC1)c1coc2ccccc12 | 2 | 29* | . | 10 | -5 | -10 | -2 | -8
Cn1ccnc1Sc1cc(NCCCO)c([N+](=O)[O-])c2nonc12 | 4 | 27* | 9 | 6 | 13 | -6 | 31* | 8

Screening results (PubChem BioAssay)
